High-throughput results deposited in PubChem BioAssay by The Scripps Research Institute Molecular Screening Center.
The list is not random: actives were taken first. Their share in the collection is about 1.8%.
CHRM4 agonist = human M4 muscarinic receptor agonists, primary screen, CHO-K1 cells, Fluo-8 calcium fluorescence. Muscarinic acetylcholine receptor M4 (Homo sapiens), P08173. CHO-K1 hM4/Gqi5; vehicle 0%, full acetylcholine response 100%. activation, % at 3 µM. hit rate 0.14% among 360,000. AID 624127, 2012;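 active = activation above the run mean over all test wells plus 3 SD, cut at about 32% in these data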;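 note: peak over basal fluorescence ratio per well then scaled between controls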
Target sequence (P08173 whole entry, looked up): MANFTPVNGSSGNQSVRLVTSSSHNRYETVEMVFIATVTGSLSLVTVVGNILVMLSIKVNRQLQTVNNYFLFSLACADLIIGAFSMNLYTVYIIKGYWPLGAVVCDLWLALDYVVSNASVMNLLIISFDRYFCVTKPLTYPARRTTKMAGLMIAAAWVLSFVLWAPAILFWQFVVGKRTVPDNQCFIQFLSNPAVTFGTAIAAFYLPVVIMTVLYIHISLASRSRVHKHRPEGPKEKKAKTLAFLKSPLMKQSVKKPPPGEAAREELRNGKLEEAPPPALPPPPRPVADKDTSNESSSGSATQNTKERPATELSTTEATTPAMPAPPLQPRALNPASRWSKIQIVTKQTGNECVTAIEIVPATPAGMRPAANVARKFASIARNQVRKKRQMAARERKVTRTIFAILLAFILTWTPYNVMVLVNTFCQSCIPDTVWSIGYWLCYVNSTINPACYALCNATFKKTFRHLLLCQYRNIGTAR
CHRM5 PAM = human M5 muscarinic receptor positive allosteric modulators, primary screen, CHO-K1 cells, Fluo-8 calcium fluorescence | CHO-K1 hM5, ACh EC20 PAM; 0% = ACh EC20, 100% = ACh EC100 | activation, % at 3 µM | hit rate 0.3% among 360,000 | AID 624038, 2012;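 active = activation above the run cutoff, the mean activation of all test compounds plus 3 SD, cut at about 18% in these data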
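Assay system: CHO-K1 hM5 cells. Also added: acetylcholine at EC20 concentration, added after compound. Dosing: 3 µM, single dose. Times: compound preincubation 140 s before EC20 acetylcholine addition. Signal: Fluo-8 calcium fluorescence. Measure: % activation relative to EC20 and EC100 ACh responses. Repeats: singlicate, one well per test compound.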
CHRM4 antagonist = human M4 muscarinic receptor antagonists, primary screen, CHO cells, Fluo-8 calcium fluorescence. inhibition, % at 3 µM. CHO-hM4 cells, ACh EC80. AID 624125, 2012. hit rate 0.73% among 360,000. Muscarinic acetylcholine receptor M4 (Homo sapiens), P08173;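 active = inhibition above its plate's cutoff, the mean inhibition of sample wells plus 3 SD, cut at about 27% in these data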
CHRM5 antagonist = human M5 muscarinic receptor antagonists, primary screen, CHO cells, Fluo-8 calcium fluorescence. Muscarinic acetylcholine receptor M5 (Homo sapiens), P08912. CHO-hM5 cells, ACh EC80. inhibition, % at 3 µM. hit rate 0.59% among 360,000. AID 624040, 2012;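 active = inhibition above a per-plate cutoff, the mean of that plate's test compounds plus 3 SD, cut at about 27% in these data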
CHRM5 agonist = human M5 muscarinic receptor agonists, primary screen, CHO-K1 cells, Fluo-8 calcium fluorescence | activation, % at 3 µM | hit rate 0.19% among 360,000 | CHO-K1 hM5 cells; 0% DMSO wells, 100% maximal acetylcholine response | Muscarinic acetylcholine receptor M5 (Homo sapiens), P08912;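 active = activation above the run's mean over test compounds plus 3 SD, cut at about 23% in these data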;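 note: signal is peak over basal fluorescence ratio across the kinetic read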
M4 PAM = human M4 muscarinic receptor positive allosteric modulators, primary screen, CHO-K1 cells, Fluo-8 calcium fluorescence | activation, % at 3 µM | CHO-K1 hM4/Gqi5, ACh EC20; 0% = ACh EC20, 100% = maximal ACh | Muscarinic acetylcholine receptor M4 (Homo sapiens), P08173 | hit rate 0.4% among 360,000;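 active = activation above its plate's cutoff, the mean activation of sample wells plus 3 SD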
Numbers stand for hits; i = inactive.

SMILES	CHRM4 agonist	CHRM5 PAM	CHRM4 antagonist	CHRM5 antagonist	CHRM5 agonist	M4 PAM
CCCCOCCCNc1ncnc2c1[nH]c1ccccc12	i	i	31.4	28.3	i	i
CCOC(=O)c1sc2nc(C)nc(NCc3cccnc3)c2c1C	i	i	i	i	i	i
COc1ccc(NS(=O)(=O)c2ccc(NC(=S)NCC3CCCO3)cc2)cc1 (stereo unspecified)	i	i	i	27.0	i	i
C/C=C(\C)C(=O)OC1[C@H](OC(C)=O)C2(CO)C(CC1(C)C)C1=CCC3C4(C)CCC(O[C@@H]5O[C@H](C(=O)O)[C@@H](O[C@@H]6O[C@H](CO)[C@@H](O)[C@H](O)[C@H]6O)[C@H](O)[C@H]5O[C@H]5O[C@H](CO)[C@@H](O)[C@H](O)[C@H]5O)[C@](C)(CO)C4CCC3(C)[C@]1(C)C[C@H]2O (stereo partly specified)	133	i	91	82	92	i
CC(=O)N1CCOc2ccc(S(=O)(=O)NCC3CCC(C(=O)NCCC(C)C)CC3)cc21 (stereo unspecified)	i	i	i	i	i	16
Cn1cnc(S(=O)(=O)N2CCCCC2c2cc(C(=O)Nc3ccc(F)c(Cl)c3)no2)c1 (stereo unspecified)	i	i	i	i	i	i
Cc1ccccc1CN1CCC(CNC(=O)C2CCCN(c3ncnc4c3nc3n4CCCCC3)C2)CC1 (stereo unspecified)	i	i	63	i	i	i
CC1(C(=O)N2CCN(c3ccc([N+](=O)[O-])cc3)CC2)CC1(Cl)Cl (stereo unspecified)	i	i	i	i	i	i
OC(C#CCN1CCCC1)(c1ccccc1)c1cccc(F)c1 (stereo unspecified)	i	i	93.6	98.3	i	i
Cc1sc2ncnc(Nc3ccccc3)c2c1C	i	i	i	i	i	i
O=C(NC(=S)Nc1ccc(CN2CCCCC2)cc1)c1cccc(OCc2ccccc2)c1	i	i	39	48	i	i
Cn1c(=O)c2c(nc(N/N=C/c3ccncc3)n2Cc2ccccc2)n(C)c1=O	i	21	i	i	i	i
CCOc1ccc(NC(=O)C[n+]2ccc(N(C)C)cc2)cc1	i	i	i	i	i	i
c1ccn2cc(C34CC5CC(CC(C5)C3)C4)nc2c1	i	i	60	i	i	i
COc1ccc2c(c1)CC(N1CCN(C)CC1)c1cc(OC)ccc1S2 (stereo unspecified)	i	i	i	i	i	i
C=C(C)CN(CC)C(=O)CN1C(=O)NC(C)(c2ccc3ccccc3c2)C1=O (stereo unspecified)	i	i	i	i	i	i
CC(=O)COc1ccccc1OC(=O)c1ccco1	i	i	i	i	i	i
COc1ccc(C(=O)NCCN2CCOCC2)cc1[N+](=O)[O-]	i	i	i	i	i	i
COc1ccc(CCC(C)NC2C3CC4CC(C3)CC2C4)cc1 (stereo unspecified)	i	i	66	i	i	i
Nc1nc2ccc(Cl)cc2cc1C(=O)NCCc1c[nH]c2ccccc12	i	i	28	i	i	i
Cc1ccc(C(=O)NC(NC(=S)Nc2ccc(S(N)(=O)=O)cc2)C(Cl)(Cl)Cl)cc1 (stereo unspecified)	i	i	i	i	i	i
COc1ccc(NS(=O)(=O)c2ccc(C(=O)N3CCCCCC3)cc2)cc1	i	i	i	i	24.0	i
Cc1cc(Cl)ccc1NC(=S)NCc1ccc(S(N)(=O)=O)cc1	i	i	i	i	i	i
Cc1ccc(SCc2[nH]nc3c2C2(CCSCC2)C(C#N)=C(N)O3)cc1	i	i	i	i	i	i
O=C(C=C=Nc1ccccc1)C(=O)N=C=Cc1ccccc1	i	i	i	i	i	i
Cc1ccc(OCc2nc(-c3ccc(-n4cccc4)cc3)no2)cc1C	i	i	i	i	i	i
